# From PubChem BioAssay
# In the library only some 3.5% were active in any assay of this set; here they are far more common.
# MrgX1 antagonist: antagonists of human MrgX1 receptor, primary screen, HEK293 cells, Fluo-4 calcium flux; actives 1.3% (n = 310,000); BAM8-22 antagonism; stronger effect = lower value; AID 588676, 2011; B-score at 10 µM;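 active = calcium-response B-score plate-corrected more than 3 library SD below zero, starting fluorescence within 5 deviations, no agonist response on first addition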;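 note: peak minus trough fluorescence over baseline after final BAM8-22 challenge near maximal dose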
# RGS4 act: RGS4 potentiators or activators, primary screen, cell-based, HEK293 M3R inducible RGS4, calcium flux; carbachol calcium flux Fluo4; stronger effect = lower value; B-score at 10 µM; actives 0.92% (n = 310,000); AID 463111, 2010;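 active = B-score of the integrated calcium signal more than 4 SD below the library mean, with starting fluorescence not abnormally high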;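 note: negative B-score means reduced calcium response which marks RGS4 activation or potentiation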
#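 System: HEK293 FlpIn-TREx cells, stable M3R, doxycycline-inducible RGS4. Timing: overnight RGS4 induction, 30 min dye load 37 °C, 20 min compound RT. Also added: carbachol, ECmax concentration. Measured by: Fluo4 fluorescence kinetic imaging of calcium. Evaluation: integrated calcium ratio converted to B score.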
# MrgX1 ag: agonists of human MrgX1 receptor, primary screen, HEK293 cells, Fluo-4 calcium flux; Fluo-4 calcium fluorescence, agonist mode; stronger effect = higher value; B-score at 10 µM; actives 0.44% (n = 310,000); AID 588627, 2011;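 active = calcium response B-score plate-corrected fluorescence ratio at least 3 library SD, with starting fluorescence B-score inside 5 SD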
#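 times = overnight plating, then 30 min 37 °C plus 30 min room-temperature dye loading | assay system = stable human MrgX1 HEK293 cell line | input = fifteen thousand cells per well | signal = kinetic calcium dye fluorescence, Fluo-4 NW | dosing = compound delivered in addition one of three | read-out = B-scored fluorescence response ratio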
# MrgX1 PAM: positive allosteric modulators of MrgX1, primary screen, HEK293 cells, Fluo-4 calcium flux; Mas-related G-protein coupled receptor member X1 (Homo sapiens), Q96LB2; FDSS; stronger effect = higher value; B-score at 10 µM; actives 0.63% (n = 310,000);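 active = plate-corrected calcium response at least 3 library SD above typical, normal starting fluorescence, not activating the receptor alone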;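 note: compound read alongside a low EC10 to EC30 dose of BAM8-22 agonist; peak minus trough fluorescence over baseline measured at the second addition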
# RGS4 block: RGS4 inhibitors, primary screen, cell-based, HEK293 M3R inducible RGS4, calcium flux; Fluo-4 calcium flux; stronger effect = higher value; triggered by carbachol at its EC20; B-score at 10 µM; actives 0.45% (n = 310,000); Regulator of G-protein signaling 4 (Homo sapiens), P49798;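 active = B-score, a plate-corrected calcium signal, over three deviations above library mean, with baseline fluorescence within five deviations of library mean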;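 note: RGS4 expression induced by doxycycline in cells with stable M3 receptor; B-score is computed from the integrated fluorescence ratio over baseline after carbachol; higher B-score means a larger calcium signal and so more RGS4 inhibition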
# Target sequence (P49798 whole entry, looked up): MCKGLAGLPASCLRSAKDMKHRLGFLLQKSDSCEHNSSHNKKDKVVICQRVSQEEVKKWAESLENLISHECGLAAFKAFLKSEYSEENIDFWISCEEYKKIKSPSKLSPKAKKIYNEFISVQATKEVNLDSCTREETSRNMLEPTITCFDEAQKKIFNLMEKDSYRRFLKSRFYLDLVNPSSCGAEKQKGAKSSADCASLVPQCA
# RGS4 inh valid: enhanced carbachol calcium response, M3R/RGS4 cells, RGS4 inhibitor project, cell-based, validation screen, HEK293 M3R/RGS4, calcium flux. AID 492999, 2010. actives 65% (n = 1,700). shares compounds with RGS4 block. calcium response, % at 10 µM. carbachol calcium Fluo-4 fluorescence; carbachol added at its EC20; 0 = buffer wells, 100 = carbachol control;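 active = duplicate-averaged calcium response above the buffer-only control mean plus 5 SD of those controls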;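 note: integrated fluorescence ratio F max minus min over baseline F0; higher response in RGS4-induced cells means RGS4 inhibition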
# M3R Ca ctr: carbachol calcium response in non-induced M3R cells, confirmation, counter-screen for RGS4 inhibitor project, cell-based, HEK293 M3R. actives 20% (n = 1,900). shares compounds with RGS4 block. activity (percent), % at 10 µM. carbachol calcium Fluo-4; submaximal (EC20) carbachol stimulus; buffer wells 0%, carbachol control wells 100%. AID 493000, 2010; call rule not given here;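 note: RGS4 induction absent so cells express M3R without RGS4; higher means more calcium signal and flags a non-specific hit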
# RGS4 inh ctr2: second counter-screen for RGS4 inhibitors: non-induced cells without carbachol; calcium response (agonist-mode artifact), % at 10 µM; actives 22% (n = 1,900); shares compounds with RGS4 block; HEK293 M3R/RGS4 non-induced, Fluo-4 calcium, no carbachol; normalised: buffer wells 0%, carbachol wells 100%; AID 493001;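 active = duplicate-averaged calcium rise in uninduced cells above buffer wells' mean plus 5 SD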
# * marks the source's active call; other numbers are inactive results; i = inactive; nt = no result given.
SMILES,MrgX1 antagonist,RGS4 act,MrgX1 ag,MrgX1 PAM,RGS4 block,RGS4 inh valid,M3R Ca ctr,RGS4 inh ctr2
COc1ccc2c(c1)CCc1sc(NC(=O)c3ccco3)nc1-2,i,i,i,i,6.6*,26%*,32%*,i
C=CCn1c(-c2cccc([N+](=O)[O-])c2)n[nH]c1=S,i,i,i,i,i,nt,nt,nt
NC(=O)c1cc2c(s1)-c1cc(Cl)ccc1SC2,i,i,i,i,5.9*,18%*,i,i
O=C(CC1C(=O)NCCN1C(=O)Nc1ccc(F)cc1)Nc1ccc(F)cc1 (stereo not drawn),i,i,i,i,i,nt,i,i
CCOc1cc(/C=C2\CN(CC)C/C(=C\c3ccc(O)c(OCC)c3)C2=O)ccc1O,i,i,27*,i,12*,48%*,36%*,12%*
OC(CNCC(c1ccc(Cl)cc1Cl)c1c[nH]c2ccccc12)c1ccccc1 (stereo not drawn),i,i,i,i,4.9*,17%*,i,14%*
COc1cccc(-c2csc(NC3OC(=O)c4c3ccc(OC)c4OC)n2)c1 (stereo not drawn),i,i,i,i,i,nt,i,i
O=C(COC(=O)c1ccc(S(=O)(=O)NCc2ccco2)cc1)Nc1ncc(Cl)cc1Cl,i,i,i,i,i,nt,nt,nt
CC(C)CC1NC(=O)N(Cc2cc(=O)n3ccsc3n2)C1=O (stereo not drawn),i,i,i,i,i,nt,nt,nt
N#CC/C(N)=N/Nc1nc2ccccc2nc1Cc1ccccc1,i,i,i,i,i,nt,nt,nt
CCN(CC)c1ccc(NC2CC(=O)N(CCc3ccc(OC)cc3)C2=O)cc1 (stereo not drawn),i,i,i,i,i,nt,nt,nt
COc1ccc(-c2csc(NC(=O)c3ccco3)n2)cc1,i,i,i,i,i,i,i,i
O=C(C1=C(O)C(=O)N(Cc2ccco2)C1c1cccc(Cl)c1)c1ccco1 (stereo not drawn),i,i,i,i,i,i,i,i
Cc1c(/C=N/NC(=O)CNc2ccccc2)c2ccccn2c1C(=O)c1ccc(Cl)cc1,i,i,i,i,15*,20%*,i,68%*
NCCOc1ccc(C23CC4CC(CC(C4)C2)C3)cc1,i,i,i,i,11*,20%*,i,72%*
C=CCSc1nc(N)c(C(=O)Nc2ccccc2)cc1C#N,i,i,i,i,i,nt,nt,nt
Cc1nn(C)c(C)c1NC(=O)CSc1nc(C2CC2)nc2c1cnn2-c1ccccc1,i,i,i,i,i,nt,nt,nt
COc1ccc2nc(Nc3ccc4c(c3)OCO4)sc2c1,i,i,i,i,i,nt,nt,nt
N#C/C(=C\c1cc([N+](=O)[O-])ccc1Cl)C(N)=O,i,i,i,i,5.8*,12%*,i,8.5%*
